Results from article PMC2115016 (The Journal of Cell Biology, 1988).

Legend:
[1] = tested on: chick embryo dorsal root ganglia (DRG); assay: Neurite outgrowth of explanted ganglia on substrate-adsorbed ligands; format: cell-based
Summary of the method: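 Ligands in Dulbecco's PBS were adsorbed to wells (60 min, RT), then blocked with 10 mg/ml heat-denatured BSA (30 min, RT). For co-coating, the fragment went on first, then the CS-IgG conjugate, 60 min each. Lumbosacral DRG from 10-12-d chick embryos were cultured overnight at 37°C in Ham's F12 with 2 mM glutamine, antibiotics and 20 ng/ml 7S-NGF. After glutaraldehyde fixation, radius was read at four 90° positions with a calibrated eyepiece, 6-10 ganglia per point.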

[2] = tested on: chick embryo dorsal root ganglia (DRG); format: cell-based; settings: for Inhibition of neurite outgrowth on fibronectin by CS peptide: Table IV, 1 mg/ml peptide, BSA background subtracted
[3] = tested on: B16-F10 murine melanoma cells; settings: melanoma cell system; cited from earlier work
[4] = tested on: chick embryo fibroblasts; assay: Adhesion and spreading of chick embryo fibroblasts on coated substrates; format: cell-based; settings: control experiment

Substance: Nerve growth factor [reference compound]
- Effect on fibronectin-mediated neurite extension ([1]; control experiment, medium supplement 20 ng/ml): no detectable effect

Substance: LPGTSGQQPSVGQQMIFEEHGFRR [CS3]
- Inhibition of neurite outgrowth on fibronectin by CS peptide ([2]; 20 μg/ml fibronectin): 11%

Substance: DELPQLVTLPHPNLHGPEILDVPST [CS1]
- Inhibition of neurite outgrowth on fibronectin by CS peptide ([2]; 20 μg/ml fibronectin): 32%
- Inhibition of fibronectin-mediated neurite extension ([2]; five independent experiments): 25-30%
- Activity relative to fibronectin on a molar basis, fold less active [3]: 2.5 fold

Substance: FRRTTPPTTATPIRHRPRPYPPNVGEE [CS4]
- Further inhibition when coincubated with mAb 333 (300 μg/ml) ([2]; Fig. 6, 20 μg/ml fibronectin, CS4 1 mg/ml, compared with mAb 333 alone): no further inhibitory activity

Substance: Fibronectin
- Adhesion / spreading of chick embryo fibroblasts on substrate [4]: adhere equally well
- Relative activity ([1]; Table I, relative to activity of fibronectin after subtraction of the background due to IgG): 100%
